In publication PMC2738612 (Biochemistry, 2009):

What was measured:
[1] = tested on: gelatin (denatured type I collagen); experiment: Surface plasmon resonance binding to immobilized gelatin; parameters: species or system rat; conditions: 1 µM analyte, Biacore buffer pH 7.4; compared to WT CBD
native type I collagen = experiment: Surface plasmon resonance binding to immobilized native type I collagen; parameters: species or system rat; conditions: 1 µM analyte, Biacore buffer pH 7.4; compared to WT CBD
Procedure, shortened: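 Native non-pepsin-treated acid-soluble rat tail type I collagen in 10 mM sodium acetate, pH 4.5, was amine-coupled to EDC/NHS-activated CM5 chips at ~3000 RU, then ethanolamine-blocked; an uncoated flow cell served as control. Analytes at 1 µM in 10 mM HEPES, 150 mM NaCl, 0.005% P20, pH 7.4, flowed at 5 µl/min for 6 min. RU were averaged over 5 s before injection end. Chips were regenerated with 6 M guanidine-HCl, with WT CBD run at the start and end of each series.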

B1: E^321A: rCBD variant, single-point alanine substitution at E^321, module 2 (protein)
chain: APSPIIKFPGDVAPKTDKELAVQYLNTFYGCPKESCNLFVLKDTLKKMQKFFGLPQTGDLDQNTIETMRKPRCGNPDVANYNFFPRKPKWDKNQITYRIIGYTPDLDPETVDDAFARAFQVWSDVTPLRFSRIHDGEADIMINFGRWEHGDGYPFDGKDGLLAHAFAPGTGVGGDSHFDDDELWTLGEGQVVRVKYGNADGEYCKFPFLFNGKEYNSCTDTGRSDGFLWCSTTYNFEKDGKYGFCPHEALFTMGGNAEGQPCKFPFRFQGTSYDSCTTEGRTDGYRWCGTTADYDRDKKYGFCPETAMSTVGGNSEGAPCVFPFTFLGNKYESCTSAGRSDGKMWCATTANYDDDRKWGFCPDQGYSLFLVAAHEFGHAMGLEHSQDPGALMAPIYTYTKNFRLSQDDIKGIQELYGASPDIDLGTGPTPTLGPVTPEICKQDIVFDGIAQIRGEIFFFKDRFIWRTVTPRDKPMGPLLVATFWPELPEKIDAVYEAPQEEKAVFFAGNEYWIYSASTLERGYPKPLTSLGLPPDVQRVDAAFNWSKNKKTYIFAGDKFWRYNEVKKKMDPGFPKLIADAWNAIPDNLDAVVDLQGGGHSYFFKGAYYLKLENQSLKSVKFGSIKSDWLGC
modifications: biotinylated for the microwell assay; left off: His tag, end not stated, state not stated
[1]
  binding to gelatin / denatured type I collagen (SPR, RU): no reduction in collagen-binding
Native type I collagen
  binding to native type I collagen (SPR, RU): no reduction in collagen-binding

B2: F^297A: rCBD variant, single-point alanine substitution at F^297, module 2 (protein)
chain: APSPIIKFPGDVAPKTDKELAVQYLNTFYGCPKESCNLFVLKDTLKKMQKFFGLPQTGDLDQNTIETMRKPRCGNPDVANYNFFPRKPKWDKNQITYRIIGYTPDLDPETVDDAFARAFQVWSDVTPLRFSRIHDGEADIMINFGRWEHGDGYPFDGKDGLLAHAFAPGTGVGGDSHFDDDELWTLGEGQVVRVKYGNADGEYCKFPFLFNGKEYNSCTDTGRSDGFLWCSTTYNFEKDGKYGFCPHEALFTMGGNAEGQPCKFPFRAQGTSYDSCTTEGRTDGYRWCGTTEDYDRDKKYGFCPETAMSTVGGNSEGAPCVFPFTFLGNKYESCTSAGRSDGKMWCATTANYDDDRKWGFCPDQGYSLFLVAAHEFGHAMGLEHSQDPGALMAPIYTYTKNFRLSQDDIKGIQELYGASPDIDLGTGPTPTLGPVTPEICKQDIVFDGIAQIRGEIFFFKDRFIWRTVTPRDKPMGPLLVATFWPELPEKIDAVYEAPQEEKAVFFAGNEYWIYSASTLERGYPKPLTSLGLPPDVQRVDAAFNWSKNKKTYIFAGDKFWRYNEVKKKMDPGFPKLIADAWNAIPDNLDAVVDLQGGGHSYFFKGAYYLKLENQSLKSVKFGSIKSDWLGC
modifications: biotinylated for the microwell assay; left off: His tag, end not stated, state not stated
[1]
  binding to gelatin / denatured type I collagen (SPR, RU): strong reduction in binding
Native type I collagen
  binding to native type I collagen (SPR, RU): strong reduction in binding

B3: E^361A: rCBD variant, single-point alanine substitution at E^361, negative control (protein)
chain: APSPIIKFPGDVAPKTDKELAVQYLNTFYGCPKESCNLFVLKDTLKKMQKFFGLPQTGDLDQNTIETMRKPRCGNPDVANYNFFPRKPKWDKNQITYRIIGYTPDLDPETVDDAFARAFQVWSDVTPLRFSRIHDGEADIMINFGRWEHGDGYPFDGKDGLLAHAFAPGTGVGGDSHFDDDELWTLGEGQVVRVKYGNADGEYCKFPFLFNGKEYNSCTDTGRSDGFLWCSTTYNFEKDGKYGFCPHEALFTMGGNAEGQPCKFPFRFQGTSYDSCTTEGRTDGYRWCGTTEDYDRDKKYGFCPETAMSTVGGNSEGAPCVFPFTFLGNKYASCTSAGRSDGKMWCATTANYDDDRKWGFCPDQGYSLFLVAAHEFGHAMGLEHSQDPGALMAPIYTYTKNFRLSQDDIKGIQELYGASPDIDLGTGPTPTLGPVTPEICKQDIVFDGIAQIRGEIFFFKDRFIWRTVTPRDKPMGPLLVATFWPELPEKIDAVYEAPQEEKAVFFAGNEYWIYSASTLERGYPKPLTSLGLPPDVQRVDAAFNWSKNKKTYIFAGDKFWRYNEVKKKMDPGFPKLIADAWNAIPDNLDAVVDLQGGGHSYFFKGAYYLKLENQSLKSVKFGSIKSDWLGC
modifications: biotinylated for the microwell assay; left off: His tag, end not stated, state not stated
[1]
  binding to gelatin / denatured type I collagen (SPR, RU): no reduction in collagen-binding
Native type I collagen
  binding to native type I collagen (SPR, RU): no reduction in collagen-binding

B4: Y^323A: rCBD variant, single-point alanine substitution at Y^323, module 2 (protein)
chain: APSPIIKFPGDVAPKTDKELAVQYLNTFYGCPKESCNLFVLKDTLKKMQKFFGLPQTGDLDQNTIETMRKPRCGNPDVANYNFFPRKPKWDKNQITYRIIGYTPDLDPETVDDAFARAFQVWSDVTPLRFSRIHDGEADIMINFGRWEHGDGYPFDGKDGLLAHAFAPGTGVGGDSHFDDDELWTLGEGQVVRVKYGNADGEYCKFPFLFNGKEYNSCTDTGRSDGFLWCSTTYNFEKDGKYGFCPHEALFTMGGNAEGQPCKFPFRFQGTSYDSCTTEGRTDGYRWCGTTEDADRDKKYGFCPETAMSTVGGNSEGAPCVFPFTFLGNKYESCTSAGRSDGKMWCATTANYDDDRKWGFCPDQGYSLFLVAAHEFGHAMGLEHSQDPGALMAPIYTYTKNFRLSQDDIKGIQELYGASPDIDLGTGPTPTLGPVTPEICKQDIVFDGIAQIRGEIFFFKDRFIWRTVTPRDKPMGPLLVATFWPELPEKIDAVYEAPQEEKAVFFAGNEYWIYSASTLERGYPKPLTSLGLPPDVQRVDAAFNWSKNKKTYIFAGDKFWRYNEVKKKMDPGFPKLIADAWNAIPDNLDAVVDLQGGGHSYFFKGAYYLKLENQSLKSVKFGSIKSDWLGC
modifications: biotinylated for the microwell assay; left off: His tag, end not stated, state not stated
[1]
  binding to gelatin / denatured type I collagen (SPR, RU): strong reduction in binding
Native type I collagen
  binding to native type I collagen (SPR, RU): strong reduction in binding

B5: F^280A: rCBD variant, single-point alanine substitution at F^280, negative control (protein)
chain: APSPIIKFPGDVAPKTDKELAVQYLNTFYGCPKESCNLFVLKDTLKKMQKFFGLPQTGDLDQNTIETMRKPRCGNPDVANYNFFPRKPKWDKNQITYRIIGYTPDLDPETVDDAFARAFQVWSDVTPLRFSRIHDGEADIMINFGRWEHGDGYPFDGKDGLLAHAFAPGTGVGGDSHFDDDELWTLGEGQVVRVKYGNADGEYCKFPFLFNGKEYNSCTDTGRSDGFLWCSTTYNFEKDGKYGFCPHEALATMGGNAEGQPCKFPFRFQGTSYDSCTTEGRTDGYRWCGTTEDYDRDKKYGFCPETAMSTVGGNSEGAPCVFPFTFLGNKYESCTSAGRSDGKMWCATTANYDDDRKWGFCPDQGYSLFLVAAHEFGHAMGLEHSQDPGALMAPIYTYTKNFRLSQDDIKGIQELYGASPDIDLGTGPTPTLGPVTPEICKQDIVFDGIAQIRGEIFFFKDRFIWRTVTPRDKPMGPLLVATFWPELPEKIDAVYEAPQEEKAVFFAGNEYWIYSASTLERGYPKPLTSLGLPPDVQRVDAAFNWSKNKKTYIFAGDKFWRYNEVKKKMDPGFPKLIADAWNAIPDNLDAVVDLQGGGHSYFFKGAYYLKLENQSLKSVKFGSIKSDWLGC
modifications: biotinylated for the microwell assay; left off: His tag, end not stated, state not stated
[1]
  binding to gelatin / denatured type I collagen (SPR, RU): no reduction in collagen-binding
Native type I collagen
  binding to native type I collagen (SPR, RU): no reduction in collagen-binding

B6: Y^302A: rCBD variant, single-point alanine substitution at Y^302, module 2 (protein)
chain: APSPIIKFPGDVAPKTDKELAVQYLNTFYGCPKESCNLFVLKDTLKKMQKFFGLPQTGDLDQNTIETMRKPRCGNPDVANYNFFPRKPKWDKNQITYRIIGYTPDLDPETVDDAFARAFQVWSDVTPLRFSRIHDGEADIMINFGRWEHGDGYPFDGKDGLLAHAFAPGTGVGGDSHFDDDELWTLGEGQVVRVKYGNADGEYCKFPFLFNGKEYNSCTDTGRSDGFLWCSTTYNFEKDGKYGFCPHEALFTMGGNAEGQPCKFPFRFQGTSADSCTTEGRTDGYRWCGTTEDYDRDKKYGFCPETAMSTVGGNSEGAPCVFPFTFLGNKYESCTSAGRSDGKMWCATTANYDDDRKWGFCPDQGYSLFLVAAHEFGHAMGLEHSQDPGALMAPIYTYTKNFRLSQDDIKGIQELYGASPDIDLGTGPTPTLGPVTPEICKQDIVFDGIAQIRGEIFFFKDRFIWRTVTPRDKPMGPLLVATFWPELPEKIDAVYEAPQEEKAVFFAGNEYWIYSASTLERGYPKPLTSLGLPPDVQRVDAAFNWSKNKKTYIFAGDKFWRYNEVKKKMDPGFPKLIADAWNAIPDNLDAVVDLQGGGHSYFFKGAYYLKLENQSLKSVKFGSIKSDWLGC
modifications: biotinylated for the microwell assay; left off: His tag, end not stated, state not stated
[1]
  binding to gelatin / denatured type I collagen (SPR, RU): strong reduction in binding
Native type I collagen
  binding to native type I collagen (SPR, RU): strong reduction in binding
